Laboratory results from ChEMBL document CHEMBL4834419 (J Med Chem, 2021).

Legend:
[1] = target: T1, Retinoic acid receptor RXR-gamma (Homo sapiens, UniProt P48443); experiment: Agonist activity at human RXRgamma transfected in human HEK293T cells co-expressing pFR/pRL-Luc incubated for 14 to 16 hrs by hybrid reporter gene assay; type: cell-based
T1 sequence (P48443 whole entry): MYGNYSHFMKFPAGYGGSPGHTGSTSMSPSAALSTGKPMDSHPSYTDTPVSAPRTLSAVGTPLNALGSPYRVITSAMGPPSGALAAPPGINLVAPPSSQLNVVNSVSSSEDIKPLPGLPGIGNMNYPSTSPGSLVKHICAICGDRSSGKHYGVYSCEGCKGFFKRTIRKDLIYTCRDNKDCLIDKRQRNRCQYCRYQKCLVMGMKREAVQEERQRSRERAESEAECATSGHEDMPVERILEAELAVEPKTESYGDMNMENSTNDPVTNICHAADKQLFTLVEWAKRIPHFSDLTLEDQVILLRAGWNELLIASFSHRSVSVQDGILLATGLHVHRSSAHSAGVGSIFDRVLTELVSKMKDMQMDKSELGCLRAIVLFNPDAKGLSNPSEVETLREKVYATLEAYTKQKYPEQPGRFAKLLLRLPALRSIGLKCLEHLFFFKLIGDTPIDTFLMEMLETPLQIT

[2] = target: T2, Peroxisome proliferator-activated receptor gamma (Homo sapiens) (UniProt P37231); experiment: Agonist activity against human PPARgamma in human HEK293T cells co-expressing pFR/pRL-Luc assessed as receptor activation at 10 uM incubated for 14 to 16 hrs by hybrid reporter gene assay relative to bexarotene; type: cell-based; conditions: filed as agonist, time 14-16 hrs
T2 sequence (whole entry): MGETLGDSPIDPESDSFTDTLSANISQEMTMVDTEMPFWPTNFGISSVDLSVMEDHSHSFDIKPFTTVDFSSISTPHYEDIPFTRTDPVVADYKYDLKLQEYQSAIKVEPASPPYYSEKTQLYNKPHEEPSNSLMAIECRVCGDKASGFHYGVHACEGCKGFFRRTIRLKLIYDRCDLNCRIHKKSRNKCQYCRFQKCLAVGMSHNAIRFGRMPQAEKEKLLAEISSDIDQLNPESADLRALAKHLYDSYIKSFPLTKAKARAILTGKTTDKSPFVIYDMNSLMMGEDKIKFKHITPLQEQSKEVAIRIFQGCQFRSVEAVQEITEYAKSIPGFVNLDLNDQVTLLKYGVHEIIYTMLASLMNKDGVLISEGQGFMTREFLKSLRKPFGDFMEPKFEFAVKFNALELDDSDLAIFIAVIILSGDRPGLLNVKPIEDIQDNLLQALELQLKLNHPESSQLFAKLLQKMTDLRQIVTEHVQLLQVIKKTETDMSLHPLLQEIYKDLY
How it was run: (§1)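 Gal4 hybrid reporter assay in HEK293T cells, seeded 24 h before transfection (Lipofectamine LTX, Opti-MEM) with pFR-Luc, pRL-SV40 and pFA-CMV plasmid carrying the hinge region and LBD of the human receptor. After 5 h, compound added in 0.1% DMSO, with 0.1% DMSO alone as untreated control. Dual-Glo luciferase read after 14−16 h; firefly/renilla normalized; duplicates, ≥2 independent experiments.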

[3] = Metabolic stability in Sprague-Dawley rat liver microsomes assessed as compound degradation at 10 uM incubated for 60 min by HPLC analysis; type: ADME; conditions: 1 h
How it was run: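 Compound at 10 μM final in 0.1 M phosphate, pH 7.4, was preincubated 5 min at 37 °C with an NADPH-regenerating system. Sprague-Dawley rat liver microsomes were then added. Reactions were stopped with ice-cold methanol at 0, 15, 30 and 60 min and remaining compound quantified by HPLC against an external calibration. Controls: no NADPH, heat-inactivated microsomes. Three independent experiments.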

HepG2 = experiment: Cytotoxicity against human HepG2 cells assessed as reduction in cell viability up to 100 uM incubated for 48 hrs by WST-1 assay; type: cell-based; conditions: hepg2, 48 h
How it was run: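 HepG2 cells were seeded at 3 × 10⁴/well and grown 24 h. Medium was then switched to DMEM with 1% FCS containing compound in 0.1% DMSO; 0.1% DMSO alone was the negative control. After 48 h, WST-1 was added and absorbance read at 450/620 nm after 45 min. Four experiments in duplicate.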

[4] = target: T3, Nuclear receptor subfamily 1 group I member 3 (Homo sapiens, UniProt Q14994); experiment: Agonist activity against human CAR in human HEK293T cells co-expressing pFR/pRL-Luc assessed as receptor activation at 10 uM incubated for 14 to 16 hrs by hybrid reporter gene assay relative to bexarotene; type: cell-based; conditions: time 14-16 hrs; how it was run: as §1
T3 sequence (Q14994 whole entry): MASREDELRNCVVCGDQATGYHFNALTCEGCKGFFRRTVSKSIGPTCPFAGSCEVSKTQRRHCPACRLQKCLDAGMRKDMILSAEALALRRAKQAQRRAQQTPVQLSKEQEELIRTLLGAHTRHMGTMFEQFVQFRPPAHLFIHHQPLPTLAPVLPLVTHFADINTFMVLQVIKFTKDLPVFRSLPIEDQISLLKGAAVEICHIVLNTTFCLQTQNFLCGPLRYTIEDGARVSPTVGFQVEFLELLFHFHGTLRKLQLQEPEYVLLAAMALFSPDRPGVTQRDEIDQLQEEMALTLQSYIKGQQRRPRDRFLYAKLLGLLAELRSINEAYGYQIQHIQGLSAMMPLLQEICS

[5] = target: T4, Bile acid receptor (Homo sapiens) (UniProt Q96RI1); experiment: Agonist activity against human FXR in human HEK293T cells co-expressing pFR/pRL-Luc assessed as receptor activation at 10 uM incubated for 14 to 16 hrs by hybrid reporter gene assay relative to bexarotene; type: cell-based; conditions: filed as agonist, time 14-16 hrs; how it was run: as §1
T4 sequence (whole entry): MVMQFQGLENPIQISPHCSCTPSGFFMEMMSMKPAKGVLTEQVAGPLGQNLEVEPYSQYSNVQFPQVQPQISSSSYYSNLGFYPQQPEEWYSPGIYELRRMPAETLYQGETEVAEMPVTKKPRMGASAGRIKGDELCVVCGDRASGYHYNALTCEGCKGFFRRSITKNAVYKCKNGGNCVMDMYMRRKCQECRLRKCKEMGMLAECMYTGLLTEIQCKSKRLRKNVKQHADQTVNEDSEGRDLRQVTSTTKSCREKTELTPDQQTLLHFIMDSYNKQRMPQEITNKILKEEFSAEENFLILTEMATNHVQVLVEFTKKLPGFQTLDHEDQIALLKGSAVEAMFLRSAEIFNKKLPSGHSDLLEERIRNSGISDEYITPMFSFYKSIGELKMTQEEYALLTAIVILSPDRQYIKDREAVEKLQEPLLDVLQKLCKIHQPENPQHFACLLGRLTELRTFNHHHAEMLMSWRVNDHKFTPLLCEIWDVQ

SMILES: O=C(O)CCCc1cc(-c2cc(Cl)cc(Cl)c2)n(-c2ccccc2)n1
- EC50 [1]: 1600 nM
- Activity [2]: 2%
- Stabilty [3]: Stable
- Activity (HepG2): Non-Toxic
- Activity [4]: 5%
- Activity [5]: 1%
